PubChem BioAssay AID504490 (NMMLSC, 2011)
The whole screen tested about 340,000 compounds, of which about 1,100 (0.32%) were called active.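 The calls were made as follows: active = inhibition above a set limit, near 3 SD of compounds lacking own fluorescence (cut at about 54% in these data); inactive = the rest.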 What follows is part of a selection rich in actives, with near analogues and random picks from the rest.

system: beta-arrestin 1 C-terminal peptide binding to AP2 beta2-adaptin appendage (human); test: blockers of arrestin peptide association with AP2 adaptin – biochemical, GPCR trafficking, flow cytometry, primary screen (AID 504490); settings: FITC-arrestin peptide / GST-AP2 beads, at 10 µM, active compounds read high, AP2 beta2 appendage carries R879A mutation;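 also: plate controls were DMSO wells for no effect and 5 µM unlabelled arrestin peptide for full effect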
Summary of the method: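 system = GST-tagged AP2 beta2-adaptin appendage (R879A) on 4 µm glutathione beads | reagent = FITC-labelled arrestin peptide probe, 50 nM final | schedule = compound with beads 12 min RT, then probe 1 h RT | signal = HyperCyt-sampled flow cytometry, FL1 channel, ex 488/em 535 nm | read-out = percent response from loss of bead-bound FITC fluorescence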

| SMILES | inhibition |
| --- | --- |
| Cc1cccc(Oc2c([N+](=O)[O-])c(=O)n(C)c3ccccc23)c1 | 8.99% (inactive) |
| Cc1cc(C)cc(C(=O)NC(=S)Nc2ccc3[nH]c(=O)[nH]c3c2)c1 | 10.9% (inactive) |
| O=C(CCCNS(=O)(=O)c1cccc2nsnc12)NCCN1CCN(c2ccccc2F)CC1 | 5.08% (inactive) |
| CCc1nnc(NC(=O)CCC(=O)N2CCN(c3cc(C)ccc3C)CC2)s1 | 27.2% (inactive) |
| COc1ccc([C@H]2CC(=O)C=C(c3ccc(C)cc3)C2)cc1 | 18.7% (inactive) |
| CCOc1ccccc1OCC(=O)Nc1ccccc1C(=O)NC1CC1 | -8.99% (inactive) |
| C=CCn1c(C(C)NC(=O)CC)nc2ccccc21 (stereo unspecified) | -3.06% (inactive) |
| CN1CCN(c2ccc(NC(=O)c3cc(Cl)c4c(c3)OCCO4)cc2)CC1 | 30.2% (inactive) |
| Cc1nc2c(ncn2-c2ccccc2)c(=O)n1NC(=O)CN1CCCC1 | -8.96% (inactive) |
| COc1ccc(C2c3[nH]c4ccccc4c3C[C@H]3C(=O)N(CC(C)C)CC(=O)N23)c(OC)c1 (stereo partly specified) | -2.46% (inactive) |
| CN(CCCC(=O)Nc1nccs1)S(=O)(=O)c1ccc(Cl)cc1 | -5.07% (inactive) |
| CC(=O)c1cccc(NC(=O)[C@@H](NC(N)=O)C(C)C)c1 | 15.6% (inactive) |
| COc1ccccc1NC(=O)c1c(Br)cnn1C | 6.15% (inactive) |
| COc1cc(C2/C(=C(\O)c3ccc4c(c3)CC(C)O4)C(=O)C(=O)N2c2nnc(C)s2)cc(OC)c1OC (stereo unspecified) | 18.6% (inactive) |
| CCCCNC(=O)C1CCC(=O)N1CCc1ccccc1 (stereo unspecified) | -2.64% (inactive) |
| CC(C)Nc1ncnc2c1nnn2Cc1ccccc1 | -0.65% (inactive) |
| CCOC(=O)C(CO)NC(=O)C1(NC(C)=O)CCCC1 (stereo unspecified) | 2.61% (inactive) |
| Cc1coc2c(O)cc3c(c12)OC1(N2CCCCC2)C(=O)NCCCC31 (stereo unspecified) | 9.81% (inactive) |
| Cc1ccc(N(Cc2ccc(C(=O)Nc3ccccc3C(=O)NCc3ccco3)cc2)S(C)(=O)=O)cc1C | -0.75% (inactive) |
| Cc1cccc(NC(=O)C2CCCN(C(=O)Nc3ccc(F)cc3)C2)c1C (stereo unspecified) | 25% (inactive) |
| O=C(NC1=CC(=O)c2ccccc2C1=O)c1ccccc1 | 19.2% (inactive) |
| Cn1c(=O)c([N+](=O)[O-])c(Oc2ccccc2)c2ccccc21 | 54.9% (active) |
| COc1cc2c(cc1NC(=O)COC(=O)/C=C/c1ccccc1)oc1ccccc12 | 105% (active) |

| SMILES | inhibition |
| --- | --- |
| CC(C)[C@H](NC(=O)N1CCn2c1nc1ccccc12)C(=O)NC1CC1 | 35.9% (inactive) |
| CCOc1ccccc1-c1cc(C(=O)N/N=C(\C)c2cccnc2)c2ccccc2n1 | -0.49% (inactive) |
| CN(CCc1cn[nH]c1)C(=O)CC1C(=O)NCCN1Cc1cccc(Oc2ccccc2)c1 (stereo unspecified) | 9% (inactive) |
| Cc1ccccc1NC(=O)CCNS(=O)(=O)c1ccc2[nH]c(=O)oc2c1 | -8.2% (inactive) |
| CC(CN1CCCCC1)OC(=O)c1ccccc1Cl (stereo unspecified) | 84.6% (active) |
| COc1ccc(/C=C2\SC(=S)N(CCC(=O)Nc3ccccn3)C2=O)cc1OC | 73.7% (active) |
| O=C(NCc1ccco1)c1ccc(CS(=O)(=O)Cc2ccc(F)cc2)o1 | 97% (active) |
| CCOC(=O)N1CCN(C(=O)C(C)NC(=O)c2ccco2)CC1 (stereo unspecified) | 47.5% (inactive) |
| COc1cccc(/C=C2/SC(=S)N(CC(=O)NC3C=CS(=O)(=O)C3)C2=O)c1 (stereo unspecified) | -14% (inactive) |
| Brc1cc(/C=N/n2cnnc2)oc1Br | 1.91% (inactive) |
| N#Cc1ccc(-c2ccc(Cl)cc2)nc1Oc1ccc(F)cc1 | -5.52% (inactive) |
| Cc1ccccc1Cn1c2ccccc2c2cnn(CC(=O)NCc3ccco3)c(=O)c21 | -0.8% (inactive) |
| CC1CN(CC(=O)NC(C)c2ccccc2)CC(C)O1 (stereo unspecified) | 0.77% (inactive) |
| Cc1cc(C)cc(Oc2nc3c(C)cccn3c(=O)c2/C=C(\C#N)C(=O)NC2CCS(=O)(=O)C2)c1 (stereo unspecified) | 77.2% (active) |
| NC(=O)C1CCN(C(=O)CC2C(=O)NCCN2Cc2cccc(Oc3ccccc3)c2)CC1 (stereo unspecified) | 68.5% (active) |
| CN=C1S/C(=C\c2c(OC)cc(OC)cc2OC)C(=O)N1C | 7.51% (inactive) |
| Cn1c(N)c(C(=O)COC(=O)c2cnc(Cl)c(Cl)c2)c(=O)n(C)c1=O | -4.58% (inactive) |
| CC(NC(=O)C(=O)N/N=C/c1ccc(Cl)cc1)c1ccccc1 (stereo unspecified) | 6.57% (inactive) |
| COc1cc2c(cc1NC(=O)CN1CCN(S(=O)(=O)c3ccc(F)cc3)CC1)oc1ccccc12 | 11.4% (inactive) |
| CCc1ccc(N(CC(=O)Nc2sc3c(c2C(=O)OC)CCCC3)S(C)(=O)=O)cc1 | -5.8% (inactive) |
| COc1ccc(CN2CCN(C(=O)CCC(=O)Nc3nnc(C(C)C)s3)CC2)cc1F | 17.3% (inactive) |
| O=C(CN1C(=O)NC2(CCCCCC2)C1=O)NCc1ccc(F)cc1 | 13.2% (inactive) |
| Cc1cc(C)c(-c2c(O)c3ccccc3n(C)c2=O)c(C)c1 | 3.35% (inactive) |

| SMILES | inhibition |
| --- | --- |
| CC(=O)OC1CCC2C3CCC4=C(CC(F)C(=O)C4)C3CCC12C (stereo unspecified) | -26.5% (inactive) |
| Cc1c(C2=CCN(S(=O)(=O)c3ccc(Cl)cc3)CC2)c2ccccc2n1C | 6.61% (inactive) |
| CCC(=O)Nc1nc2ccccc2n1Cc1ccccc1C | 69.6% (active) |
| COc1ccccc1CNC(=O)COC(=O)c1cccs1 | -6.34% (inactive) |
| Cc1ccc(S(=O)(=O)N2CCCCC2)cc1NC(=O)c1cccnc1 | 65.4% (active) |
| CCCc1ccc(-c2csc(NC(=O)Cc3cccs3)n2)cc1 | 86.3% (active) |
| O=C(CSc1nnc(COc2ccc(Cl)cc2)n1Cc1ccco1)N1CCNC1=O | -11.3% (inactive) |
| O=C(Nc1ccccc1N1CCOCC1)c1ccncc1 | -0.66% (inactive) |
| CCOc1ccc(C(=O)NC2CCN(S(=O)(=O)CC)CC2)cc1 | 2.75% (inactive) |
| CCCCNc1nc2c(c(=O)n(C)c(=O)n2C)n1Cc1cccc(OC)c1 | 13.6% (inactive) |
| CC(=O)c1c(C)[nH]c(C(=O)COC(=O)CCOc2ccc(C)cc2)c1C | 5.24% (inactive) |
| C=CC(=O)Nc1ccc(Nc2ccnc(Nc3ccc(N4CCN(C)CC4)cc3)n2)cc1 | 55.9% (active) |
| O=C(NCc1ccco1)c1cc2sccc2n1Cc1ccc(F)cc1 | 1.12% (inactive) |
| COc1ccc(CNCCCn2cnc3c(OCc4ccccc4)ncnc32)cc1 | 3.96% (inactive) |
| CC12COC3(C(=O)Nc4ccc(Cl)cn4)CC1CCC32C (stereo unspecified) | 1.37% (inactive) |
| CCCCN(C(=O)CSCc1ccc(C)cc1)c1c(N)n(Cc2ccccc2)c(=O)[nH]c1=O | -0.62% (inactive) |
| Cc1cc(C(=O)OCC(=O)c2c(N)n(C)c(=O)n(C)c2=O)c(C)o1 | 104% (active) |
| O=C(C1CCCO1)N1CCN(S(=O)(=O)c2ccc(Br)cc2)CC1 (stereo unspecified) | 54.4% (active) |
| COc1ccc(C2(CNC(=O)C(c3ccccc3)c3ccccc3)CCOCC2)cc1OC | -2.16% (inactive) |
| CC(CN1CCOCC1)OC(=O)c1ccc(Cl)cc1Cl (stereo unspecified) | 8.15% (inactive) |
| COc1ccc(C(=O)Nc2ccc(-n3nncc3C(C)(C)C)cc2)cc1 | -18.4% (inactive) |
| CC(Oc1ccccc1)C(=O)NN1Cc2ccccc2C1=N (stereo unspecified) | 59.1% (active) |
| CC1CN(C(=O)c2ccccc2NS(=O)(=O)c2cccc([N+](=O)[O-])c2)CC(C)O1 (stereo unspecified) | 2.09% (inactive) |

| SMILES | inhibition |
| --- | --- |
| COc1ccc(Br)cc1CN(C)CC(=O)Nc1cc(Cl)cc(Cl)c1 | 4.23% (inactive) |
| O=C(CSc1nnc(-c2ccncc2)n1C1CCCCC1)Nc1ccccc1 | 0.57% (inactive) |
| COc1ccccc1CNC(=O)c1cc(=O)c2ccccc2o1 | 2.61% (inactive) |
| CN1CCN(S(=O)(=O)c2ccc(NC(=O)C3CCCO3)cc2)CC1 (stereo unspecified) | -5.38% (inactive) |
| CN(C)c1ccc(C2N(C)C(=O)c3ccccc3N2C)cc1 (stereo unspecified) | -7.07% (inactive) |
| Cc1ccc(S/C(=N\S(=O)(=O)c2ccc(Cl)cc2)c2ccccc2)cc1 | 2.53% (inactive) |
| CCc1ccc(NC(=O)Nc2ccncc2)cc1 | 0.23% (inactive) |
| CCOC(=O)c1sc(NC(=O)CSc2nc(O)c(Cc3ccccc3)c(=O)[nH]2)nc1C | 45.5% (inactive) |
| CCc1ccccc1OCC(=O)Nc1ccc(C)c(S(=O)(=O)N2CCCCCC2)c1 | 10.8% (inactive) |
| O=C1NC(=O)C(CCc2ccccc2)(c2ccccc2)N1 (stereo unspecified) | -9.95% (inactive) |
| CC(C)Cn1c(N)c(C(=O)COC(=O)CN2C(=O)C3CC=CCC3C2=O)c(=O)n(C)c1=O (stereo unspecified) | 1.01% (inactive) |
| CCOc1ccccc1C1CC(c2ccc(Cl)cc2)Nc2nc(N)nn21 (stereo unspecified) | 10.8% (inactive) |
| COc1cc2c(cc1OC)CN(C(=O)c1cc(=O)c3ccccc3o1)CC2 | 82.5% (active) |
| CC(NC(=O)c1cc2cc(Cl)ccc2oc1=N)c1ccccc1 (stereo unspecified) | 56% (active) |
| Cc1ccc(C)c(N(CC(=O)NCc2ccco2)C(=O)CCC(=O)Nc2ccccn2)c1 | -8.6% (inactive) |
| Cc1ccc(Cl)cc1-c1ccc(/C=N/n2cnnc2)o1 | 63.3% (active) |
| CC(=O)NC(C)c1nc2ccccc2n1Cc1ccccc1F (stereo unspecified) | -8.31% (inactive) |
| COC(=O)CN1C(=O)[C@H]2[C@@H](/C=C/c3ccccc3)N3C(=O)CN(Cc4ccccc4)C(=O)[C@@]3(Cc3ccccc3)[C@H]2C1=O | -5.14% (inactive) |
| CC(Sc1ncnc2c1cnn2-c1ccccc1)C(=O)Nc1ccc(N2CCOCC2)cc1 (stereo unspecified) | 52.7% (inactive) |
| COc1ccc(OCC(=O)NN2Cc3ccccc3C2=N)cc1 | 10.9% (inactive) |
| Cc1cc(NC(=O)CCS(=O)(=O)c2ccc(F)cc2)no1 | -7.97% (inactive) |
| Cc1ccc(OCCCCc2c(C)n[nH]c2C)cc1 | 65.1% (active) |
